Laboratory results as given in PubChem BioAssay.
Records with an inconclusive call do not appear.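 Rule for the calls, unless noted: active = inhibition over a set limit, the all-compound mean plus 3 SD, in both replicate runs; inconclusive = over that limit in just one replicate run; inactive = at or under that limit in both runs.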

Key:
[1] = OD615 S. cerevisiae growth inhibition, permissive medium, pilot counter-assay, permissive growth control for S. cerevisiae lifespan shortening project (AID 705;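 active = growth inhibition above 25% in both replicates, a cutoff set 3 SD above the mean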); details: OD615, 24 h, at 10 µM, active compounds read high
Summary of the method: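 Test system: Saccharomyces cerevisiae strain carrying genetically modified DeaD replicative-lifespan system; buffer or medium: SC raffinose/galactose permissive medium; dosing: one dose 10 µM, DMSO 0.25% final; times: 24 h exposure, 30 °C; measured by: OD at 615 nm; read-out basis: growth inhibition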

[2] = Restrictive medium S. cerevisiae growth inhibition, OD615, pilot screen of yeast lifespan reduction project, restrictive growth control (AID 706;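 active = growth inhibition above a set limit, 3 SD over mean compound inhibition, in both replicates, cut at about 43% in these data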;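 note: modified DeaD lifespan yeast strain shifted to restrictive glucose medium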); details: OD615, 48 h, at 10 µM, active compounds read high
Summary of the method: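 material = engineered S. cerevisiae DeaD strain | buffer or medium = glucose-based CSMM-D restrictive medium | dosing = one concentration, 10 µM final, 0.25% DMSO | schedule = 4 h pre-growth plus 48 h compound exposure, 30 °C | detection = OD615 absorbance reading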

[3] = viability gain of MRP-1-high H69AR cells under doxorubicin, pilot screen, MRP-1 activator project, CellTiter-Glo, duplicate (AID 807;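 active = viability increase at or above a cutoff of the median across tested compounds plus 3 SD, cut at about 8.5% in these data, passing the limit was not always enough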;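 note: compound pretreatment 18-22 h then 72 h combined with doxorubicin; 0% = doxorubicin alone and 100% = vehicle without doxorubicin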); details: H69AR viability with doxorubicin, CellTiter-Glo luminescence; at 10 µM; active compounds read high
[4] = growth suppression of beta-catenin knockout HCT116, pilot screen, human colon tumor cells (AID 823;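 active = cell viability at or below a set limit in both duplicate runs, the limit being the all-compound median minus 4 SD, cut at about 23% in these data, passing the limit was not always enough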;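 note: 0% = wells killed by 20 µM Hyamine and 100% = untreated DMSO cell wells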); details: CellTiter-Glo, 60 h, at 10 µM, active compounds read low
[5] = growth suppression of PTEN-deleted HCT116, pilot screen, cell-based, HCT116 clonal line, CellTiter-Glo (AID 824;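 active = viability at or below 27.92% in each of two runs, the all-compound median minus 4 SD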;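 note: 0% = 20 µM Hyamine control and 100% = vehicle cell control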); details: 60 h, at 10 µM, active compounds read low
[6] = inhibitors of the yeast RAM network, pilot screen, dse1pr::URA3 reporter, 5-FOA selection (AID 869);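 note: 0% = DMSO wells with no growth and 100% = 10 µM 1-NA-PP1 with full growth; RAM network block rescues cells from 5-FOA so hits raise OD615 growth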; details: S. cerevisiae dse1pr::URA3 5-FOA growth, OD615, 2 d; at 10 µM; active compounds read high; strain carries analog-sensitive mutant Cbk1 kinase
[7] = RAM signaling pathway blockade in yeast – S. cerevisiae, Pdr1DBD-CYC8 efflux-inhibited sensitized strain, primary screen (AID 1298;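 active = RAM network inhibition above 8.4% in each of two replicates, 3 SD over the compound average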;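 note: 0% = DMSO untreated cells without growth and 100% = 10 µM 1-NA-PP1 full growth; higher means more yeast growth rescued from 5-FOA killing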); details: S. cerevisiae cbk1-as DSE1-URA3 strain, 5-FOA growth OD615, 2 d; at 50 µM; active compounds read high

CCOCCCNC(=O)C(NC(=O)c1ccc2c(c1)OCO2)c1ccc(OC)cc1 (configuration not stated)
inactive: growth inhibition [1] -12.5% | growth inhibition [2] -24.3% | viability increase [3] -2% | viability [4] 101% | viability [5] 96.3% | inhibition [6] 1.6% | RAM network inhibition [7] 3.11%

Cc1nc2ccccc2c2oc(C(=O)Nc3ccc4c(c3)OCCO4)cc12
inactive: growth inhibition [1] 6.06% | growth inhibition [2] 10.4% | viability increase [3] -1.19% | viability [4] 87.7% | viability [5] 95.3% | inhibition [6] -0.63% | RAM network inhibition [7] 8.55%

CC(=O)c1ccc(C(=O)Nc2ccc(N3CCOCC3)cc2)cc1
inactive: growth inhibition [1] -0.45% | growth inhibition [2] 2.98% | viability increase [3] 3.45% | viability [4] 98.5% | viability [5] 99.6% | inhibition [6] 0.45% | RAM network inhibition [7] 2.61%

CCn1cc(C2N3CC4(C)CN2CC(C)(C3)C4=O)c2ccccc21 (configuration not stated)
inactive: growth inhibition [1] -13.9% | growth inhibition [2] -16.4% | viability increase [3] -0.78% | viability [4] 97.3% | viability [5] 100% | inhibition [6] 1.94% | RAM network inhibition [7] 0.48%

COc1ccc(-n2c(Cc3cc(=O)[nH]c(=O)[nH]3)nnc2SCC(=O)NC2CCCC2)cc1
inactive: growth inhibition [1] -0.575% | growth inhibition [2] 2.41% | viability increase [3] 1.47% | viability [4] 104% | viability [5] 107% | inhibition [6] 0.535% | RAM network inhibition [7] 3.15%

CC(C)c1ccc2c(c1)C(=O)NC(C)(C)C2
inactive: growth inhibition [1] -8.81% | growth inhibition [2] -11.3% | viability increase [3] -2.07% | viability [4] 116% | viability [5] 97.8% | inhibition [6] 1.88% | RAM network inhibition [7] 4.27%

N#CC1=C(N)SC(N)=C(C#N)C1C1CC=CCC1 (configuration not stated)
inactive: growth inhibition [1] -18.9% | growth inhibition [2] -10.4% | viability increase [3] -0.79% | viability [4] 108% | viability [5] 97.5% | inhibition [6] 2.11% | RAM network inhibition [7] 0.74%

O=C1OC(Nc2nc3ccccc3s2)c2ccccc21 (configuration not stated)
inactive: growth inhibition [1] -2.46% | growth inhibition [2] 6.6% | viability increase [3] 0.26% | viability [4] 101% | viability [5] 101% | inhibition [6] 0.67% | RAM network inhibition [7] 0.48%

O=C(NCc1ccc2c(c1)OCO2)c1nnc(Cc2ccc(Cl)cc2)o1
inactive: growth inhibition [1] -5.43% | growth inhibition [2] 4.12% | viability increase [3] 2.05% | viability [4] 103% | viability [5] 103% | inhibition [6] 2.2% | RAM network inhibition [7] 5.48%

O=C(NCCNC(=O)c1ccc(Br)o1)c1ccc(Br)o1
inactive: growth inhibition [1] -7.92% | growth inhibition [2] 4.26% | viability increase [3] 1.39% | viability [4] 99.1% | viability [5] 105% | inhibition [6] 0.39% | RAM network inhibition [7] 0.1%

CC(C)N(C(=O)CN(C#N)c1nc(N(C)C)nc(N(C)C)n1)c1ccccc1
inactive: growth inhibition [1] -16.1% | growth inhibition [2] -7.49% | viability increase [3] -2.51% | viability [4] 100% | viability [5] 106% | inhibition [6] 2.33% | RAM network inhibition [7] 4.46%

CCCS(=O)(=O)c1nc(S(=O)(=O)c2ccc(C)cc2)c(NCCN2CCOCC2)s1
inactive: growth inhibition [1] -8.93% | growth inhibition [2] -6.58% | viability increase [3] -0.11% | viability [4] 93.7% | viability [5] 86.7% | inhibition [6] 1.04% | RAM network inhibition [7] 6.38%

Cc1ccc(C2/C(=C(/O)c3ccccc3)C(=O)C(=O)N2CCN2CCOCC2)o1 (configuration not stated)
inactive: growth inhibition [1] 8.83% | growth inhibition [2] 8.54% | viability increase [3] -1.8% | viability [4] 104% | viability [5] 96.7% | inhibition [6] 0.095% | RAM network inhibition [7] -0.05%

CCN(CC)c1ccc(NC(=O)Cn2cc3c(n2)CCC(C)C3)c(C)c1 (configuration not stated)
inactive: growth inhibition [1] 2.12% | growth inhibition [2] 1.57% | viability increase [3] 2.97% | viability [4] 80.4% | viability [5] 76.2% | inhibition [6] 0.835% | RAM network inhibition [7] -1.78%

COc1ccc(CCNC(=O)CCNS(=O)(=O)c2cccc3nsnc23)cc1OC
inactive: growth inhibition [1] -2.13% | growth inhibition [2] -8.7% | viability increase [3] -4.88% | viability [4] 86.5% | viability [5] 97.2% | inhibition [6] 0.305% | RAM network inhibition [7] 1.25%

Cc1cccc2sc(NC(=O)CCNS(=O)(=O)c3cccc4nonc34)nc12
inactive: growth inhibition [1] -11.1% | growth inhibition [2] -6.5% | viability increase [3] -5.31% | viability [4] 86.1% | viability [5] 80.7% | inhibition [6] 2.71% | RAM network inhibition [7] 7.24%

O=C1C2CC=C(Cl)CC2C(=O)N1CC1Cc2ccccc2CO1 (configuration not stated)
inactive: growth inhibition [1] -5.07% | growth inhibition [2] 0.875% | viability increase [3] 1.29% | viability [4] 96.2% | viability [5] 101% | inhibition [6] 2.77% | RAM network inhibition [7] -2.81%

CCOC(=O)C1=C(Nc2cccc(Cl)c2)OCC1=O
inactive: growth inhibition [1] -17.9% | growth inhibition [2] 3.65% | viability increase [3] -1.85% | viability [4] 102% | viability [5] 99% | inhibition [6] 2.21% | RAM network inhibition [7] 4.51%

COc1ccc(S(=O)(=O)Cc2ccc(C(=O)NCc3cccnc3)o2)cc1
inactive: growth inhibition [1] -4.57% | growth inhibition [2] -10.1% | viability increase [3] -5% | viability [4] 88.2% | viability [5] 84% | inhibition [6] 1% | RAM network inhibition [7] 3.45%

Cc1c(NC(=O)C2CCCN2S(=O)(=O)c2ccccc2)c(=O)n(-c2ccccc2)n1C (configuration not stated)
inactive: growth inhibition [1] -8.82% | growth inhibition [2] -10.2% | viability increase [3] -1% | viability [4] 97.3% | viability [5] 107% | inhibition [6] 2.12% | RAM network inhibition [7] 0.05%

O=C(Cn1cc2c(n1)CCCC2)N1CCCC1
inactive: growth inhibition [1] -1.5% | growth inhibition [2] 1.53% | viability increase [3] 0.07% | viability [4] 95.5% | viability [5] 96.6% | inhibition [6] 1.14% | RAM network inhibition [7] 4.6%

O=C1CN(C(=O)CN2CCOCC2)C(c2ccccc2)c2cc(Br)ccc2N1 (configuration not stated)
inactive: growth inhibition [1] -9.19% | growth inhibition [2] -11.4% | viability increase [3] -3.48% | viability [4] 96.4% | viability [5] 92.8% | inhibition [6] 0.785% | RAM network inhibition [7] 1.01%

O=C(Cn1cc2c(n1)CCCC2)N1CCc2ccccc21
inactive: growth inhibition [1] -7.55% | growth inhibition [2] 9.02% | viability increase [3] -2.04% | viability [4] 66% | viability [5] 77.4% | inhibition [6] 2.28% | RAM network inhibition [7] -1.03%

c1ccc(CNn2c(N3CCOCC3)nc3ccccc32)cc1
inactive: growth inhibition [1] -14.9% | growth inhibition [2] -10.9% | viability increase [3] -3.02% | viability [4] 93% | viability [5] 93.2% | inhibition [6] 0.5% | RAM network inhibition [7] 4.26%

O=C(CCCSc1nc2sc3c(c2c(=O)[nH]1)CCC3)NCCCO
inactive: growth inhibition [1] -8.91% | growth inhibition [2] 6.12% | viability increase [3] 0.57% | viability [4] 102% | viability [5] 99.8% | inhibition [6] 0.14% | RAM network inhibition [7] 1.44%

COC(=O)c1ccc(NC(=O)CNC(=O)C2CCCCC2)cc1
inactive: growth inhibition [1] -0.115% | growth inhibition [2] -0.73% | viability increase [3] -0.57% | viability [4] 98.4% | viability [5] 88.1% | inhibition [6] 0.625% | RAM network inhibition [7] 1.94%

CC(C)NC(=O)C1(O)c2ccccc2NC(=O)N1c1ccc(Cl)c(Cl)c1 (configuration not stated)
inactive: growth inhibition [1] -5.92% | growth inhibition [2] -12.9% | viability increase [3] -2.69% | viability [4] 89.6% | viability [5] 93.9% | inhibition [6] 0.375% | RAM network inhibition [7] 2.53%

CC1=CC(c2ccccc2)n2nc(NS(=O)(=O)c3ccc(C)cc3)nc2N1 (configuration not stated)
inactive: growth inhibition [1] -9.59% | growth inhibition [2] 5.79% | viability increase [3] -1.29% | viability [4] 100% | viability [5] 99.5% | inhibition [6] 0.09% | RAM network inhibition [7] 2.86%

CCOC(=O)Cn1c(C)nc2ccccc21
inactive: growth inhibition [1] -14% | growth inhibition [2] -14% | viability increase [3] -1.63% | viability [4] 102% | viability [5] 105% | inhibition [6] 1.29% | RAM network inhibition [7] 1.95%

NC(=O)C1CCN(c2ncnc3c2c(-c2ccccc2)cn3-c2ccccc2)CC1
inactive: growth inhibition [1] -2.17% | growth inhibition [2] 8.02% | viability increase [3] -4.62% | viability [4] 81.3% | viability [5] 81.9% | inhibition [6] -0.35% | RAM network inhibition [7] 3.9%

CCCN1C(=O)c2cc(C(=O)NC3CCCC3)ccc2C1O (configuration not stated)
inactive: growth inhibition [1] -10.3% | growth inhibition [2] -1.61% | viability increase [3] -2.46% | viability [4] 103% | viability [5] 95.5% | inhibition [6] 0.125% | RAM network inhibition [7] 9.43%

Cn1c(C(=O)NCCCN2CCCC2=O)cc2c(=O)n(C)c3ccccc3c21
inactive: growth inhibition [1] -6.28% | growth inhibition [2] -1.63% | viability increase [3] -4.16% | viability [4] 108% | viability [5] 94.4% | inhibition [6] 1.69% | RAM network inhibition [7] 0.06%

CC(C)OC(=O)c1nnc(Cc2ccc(F)cc2)o1
inactive: growth inhibition [1] 4.28% | growth inhibition [2] 8.2% | viability increase [3] 2.12% | viability [4] 113% | viability [5] 107% | inhibition [6] 0.82% | RAM network inhibition [7] 7.85%

Cc1cc(-n2c(SCCC#N)nnc2-c2cccnc2)ccc1Cl
inactive: growth inhibition [1] -12.4% | growth inhibition [2] -22.3% | viability increase [3] -2.79% | viability [4] 98.7% | viability [5] 94.5% | inhibition [6] 3.32% | RAM network inhibition [7] 5.99%

O=C(CCCc1ccccc1)NCCN1CCOCC1
inactive: growth inhibition [1] -12.1% | growth inhibition [2] -5.57% | viability increase [3] 1.56% | viability [4] 104% | viability [5] 97.9% | inhibition [6] 0.795% | RAM network inhibition [7] 2.4%

CC(=O)Oc1cc2c(C(=O)NCc3ccncc3)c(C)oc2c2ccccc12
inactive: growth inhibition [1] -15.1% | growth inhibition [2] -16.8% | viability increase [3] -3.14% | viability [4] 90.9% | viability [5] 95.8% | inhibition [6] 0.64% | RAM network inhibition [7] 8.02%
